The results in this text go back to ChEMBL document CHEMBL1129498, “Azole endothelin antagonists. 2. Structure-activity studies” (J Med Chem, 1996).

Experiment [1] has as its target T1, Endothelin-1 receptor (Rattus norvegicus, UniProt P26684).
T1 sequence (P26684 whole entry): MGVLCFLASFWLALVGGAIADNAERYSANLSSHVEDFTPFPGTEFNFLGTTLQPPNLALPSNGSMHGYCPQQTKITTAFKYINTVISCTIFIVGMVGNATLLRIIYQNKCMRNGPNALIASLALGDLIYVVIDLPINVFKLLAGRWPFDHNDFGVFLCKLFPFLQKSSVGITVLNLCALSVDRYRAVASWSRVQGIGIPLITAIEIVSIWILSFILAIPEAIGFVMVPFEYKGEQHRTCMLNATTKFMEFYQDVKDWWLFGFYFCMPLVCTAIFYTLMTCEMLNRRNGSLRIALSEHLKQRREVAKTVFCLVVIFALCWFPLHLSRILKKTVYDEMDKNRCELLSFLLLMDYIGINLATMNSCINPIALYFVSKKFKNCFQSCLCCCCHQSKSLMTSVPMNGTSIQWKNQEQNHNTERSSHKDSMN
Briefly: Inhibitory activity was evaluated against ET- A Binding to Endothelin A receptor in MMQ cell homogenates. It is filed as cell-free.

Experiment [2] concerns MMQ. Briefly: Inhibitory activity was evaluated by measuring the PI hydrolysis in MMQ cell line. In kind it is functional, cell-based, Rattus norvegicus. The method in brief: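 MMQ cells (0.4 × 10⁶ cells/mL) labeled 16 h with 10 µCi/mL [³H]myoinositol in RPMI, PBS-washed, then held 60 min in buffer A with protease inhibitors and 10 mM LiCl. Compound pre-incubated 5 min, then 1 nM ET-1 challenge for 30 min at 37 °C, stopped with chloroform-methanol. Total inositol phosphates extracted and taken from the aqueous phase by AG1-X8 anion-exchange batch chromatography.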

For experiment [3], the target named is T2, Endothelin receptor type B (Sus scrofa, UniProt P35463).
T2 sequence (P35463 whole entry): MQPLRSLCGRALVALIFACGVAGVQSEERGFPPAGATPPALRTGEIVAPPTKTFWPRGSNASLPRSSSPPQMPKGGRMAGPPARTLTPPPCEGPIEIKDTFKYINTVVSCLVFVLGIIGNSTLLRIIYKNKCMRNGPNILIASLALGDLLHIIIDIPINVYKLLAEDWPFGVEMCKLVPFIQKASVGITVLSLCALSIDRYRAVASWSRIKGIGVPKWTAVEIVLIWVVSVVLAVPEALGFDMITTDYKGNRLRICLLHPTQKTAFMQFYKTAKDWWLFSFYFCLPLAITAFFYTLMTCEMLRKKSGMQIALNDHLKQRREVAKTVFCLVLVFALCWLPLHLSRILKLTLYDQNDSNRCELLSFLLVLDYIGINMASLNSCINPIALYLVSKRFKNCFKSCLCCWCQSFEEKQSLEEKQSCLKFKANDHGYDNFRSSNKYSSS
Briefly: Inhibitory activity was evaluated against ET- B Binding to Endothelin B receptor from porcine cerebellar membranes.

For orientation: IC50 means the concentration needed to halve the response being measured. Higher therefore signals weaker potency in that assay. For the molecule `Cc1[nH]c([C@@H](Cc2cn(C)c3ccccc23)NC(=O)[C@H](CC(C)C)NC(=O)NC2CC3CCC2C3)nc1C(=O)O` (stereo in doubt; 14p), the IC50 in experiment [1] is 0.019 µM; in experiment [2] (mmq), 0.036 µM; in experiment [3] it was 9.5 µM.

For `Cc1[nH]c([C@@H](Cc2cn(C)c3ccccc23)NC(=O)[C@H](CC(C)C)NC(=O)NC2CC3CCC2C3)nc1C(=O)O` (stereo in doubt; 14o), the IC50 in experiment [1] turned out to be 0.029 µM; in experiment [2] (mmq), 0.016 µM; in experiment [3] it was 8.3 µM.

As for `Cc1oc([C@@H](Cc2cn(C)c3ccccc23)NC(=O)[C@H](CC(C)C)NC(=O)N2CCc3ccccc32)nc1C(=O)O`, the IC50 in experiment [1] stood at 0.0059 µM; in experiment [2] (Rattus norvegicus, MMQ), 0.0036 µM; in experiment [3], 34 µM.

As for `Cc1[nH]c([C@@H](Cc2cn(C)c3ccccc23)NC(=O)[C@H](CC(C)C)NC(=O)Nc2ccccc2)nc1C(=O)O`, the IC50 amounted to 0.0076 µM in experiment [1]; 0.0013 µM in experiment [2] (Rattus norvegicus, MMQ); 37 µM in experiment [3].

As to `Cc1[nH]c([C@@H](Cc2cn(C)c3ccccc23)NC(=O)[C@H](CC(C)C)NC(=O)NC2CCCCC2)nc1C(=O)O`, the IC50 in experiment [1] worked out at 0.011 µM; in experiment [2] (Rattus norvegicus, MMQ), 0.0041 µM; in experiment [3], 34 µM.

For `Cc1oc([C@@H](Cc2cn(C)c3ccccc23)NC(=O)[C@H](CC(C)C)NC(=O)Nc2ccccc2F)nc1C(=O)O`, the half-inhibitory concentration (IC50) turned out to be 0.017 µM in experiment [1]; 0.026 µM in experiment [2] (Rattus norvegicus, MMQ); 2.4 µM in experiment [3].

As to `Cc1oc([C@@H](Cc2cn(C)c3ccccc23)NC(=O)[C@H](CC(C)C)NC(=O)N2CCCc3ccccc32)nc1C(=O)O`, the IC50 in experiment [1] amounted to 0.033 µM; in experiment [2] (Rattus norvegicus, MMQ) it was 0.0009 µM; in experiment [3], 66 µM.

Consider `Cc1[nH]c([C@@H](Cc2cn(C)c3ccccc23)NC(=O)[C@H](CC(C)C)NC(=O)NC2CCCCCC2)nc1C(=O)O`, for which the IC50 in experiment [1] came out at 0.06 µM; in experiment [2] (Rattus norvegicus, MMQ) it was 0.087 µM; in experiment [3], 42 µM.

In the case of `Cc1oc([C@@H](Cc2cn(C)c3ccccc23)NC(=O)[C@H](CC(C)C)NC(=O)N2CCOC23CCCCC3)nc1C(=O)O`, the IC50 in experiment [1] stood at 0.0057 µM; in experiment [2] (Rattus norvegicus, MMQ), 0.0061 µM; in experiment [3], 35 µM.

`Cc1oc([C@@H](Cc2cn(C)c3ccccc23)NC(=O)[C@H](CC(C)C)NC(=O)Nc2ccccc2)nc1C(=O)O`: the 50% inhibitory concentration (IC50) turned out to be 0.016 µM in experiment [1]; 0.053 µM in experiment [2] (Rattus norvegicus, MMQ); 30 µM in experiment [3].

Turning to `Cc1[nH]c([C@@H](Cc2cn(C)c3ccccc23)NC(=O)[C@H](CC(C)C)NC(=O)NC2CCCC2)nc1C(=O)O`, the IC50 worked out at 0.037 µM in experiment [1]; 0.043 µM in experiment [2] (Rattus norvegicus, MMQ); 67 µM in experiment [3].
